Test results as given in article PMC7869823 (Bioorganic & medicinal chemistry, 2020).
Where “and” joins values, the source holds several entries; their conditions need not be identical. Identical values can stand only once.

Columns and labels:
[1] = tested on: sea urchin NAADP receptor; experiment: Sub-threshold receptor desensitization in sea urchin egg homogenates; format: biochemical; conditions: compared to NAADP
Procedure, shortened: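 Sea urchin egg homogenates were exposed to increasing sub-threshold concentrations of test compound or NAADP, and time-dependent desensitization was probed by subsequent addition of 1 μM NAADP. Ca2+ release was read as peak fluo-3 fluorescence. IC50 was derived from the concentration-response and compared with that of NAADP.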

[2] = target: sea urchin NAADP receptor; experiment: Ca2+ release in sea urchin egg homogenates; format: biochemical; conditions: compared to NAADP
cultured human cells = conditions: low concentrations, microinjected; cited from earlier work
[3] = tested on: NAADP 23–24 kDa binding protein(s); conditions: cited from earlier work

Row | EC50 relative to NAADP (fold greater / fold less potent as an agonist) [2] | Structure (SMILES) | decrease in desensitization potency relative to NAADP [1] | Ca2+ release in cultured human cells (cultured human cells) | photolabeling of NAADP binding protein(s) [3]
1 | 89 fold and 90 fold | C#Cc1nc2c(N)ncnc2n1[C@@H]1O[C@H](COP(=O)(O)OP(=O)(O)OC[C@H]2O[C@@H]([n+]3cccc(C(=O)[O-])c3)[C@H](O)[C@@H]2O)[C@@H](O)[C@H]1OP(=O)(O)O [Compound 8, 8-Ethynyl-NAADP] | 86 fold and 90 fold |  | 
2 |  | C#Cc1nc2c(N)ncnc2n1[C@@H]1O[C@H](COP(=O)(O)OP(=O)(O)OC[C@H]2O[C@@H]([n+]3cc(N=[N+]=[N-])cc(C(=O)[O-])c3)[C@H](O)[C@@H]2O)[C@@H](O)[C@H]1OP(=O)(O)O [Compound 9, 5-N3-8-Ethynyl-NAADP] |  | elicit Ca^2+ release | specifically photolabel NAADP 23–24 kDa binding protein(s)
